Data set [1] can be described thus: Volume of distribution in CD1 mouse at 1 mg/kg, iv. Format: ADME, organism-based. Also noted: dose 1 mg/kg, route intravenous. The note with it: in vivo. The gist of the method: (§1)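 Plasma sampled at 0.083-24 h (T_last 24 h), protein-precipitated with acetonitrile containing jervine internal standard, and quantified by LC/MS/MS. Parameters taken from the concentration-time profile.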

Data set [2] can be described thus: Oral bioavailability in cynomolgus monkey at 4 mg/kg. It counts as ADME, organism-based, Macaca fascicularis. The conditions noted are these: in vivo.
The nature of data set [3]: Oral bioavailability in Beagle dog at 4 mg/kg. Format: ADME, organism-based, Canis lupus familiaris. The conditions noted are these: in vivo.
The nature of data set [4]: Plasma clearance in Sprague-Dawley rat at 1 mg/kg, iv. It counts as ADME, organism-based. Also noted: dose 1 mg/kg, route intravenous. The gist of the method:
as §1

The nature of data set [5]: Toxicity in po dosed Ptc+/- Hic+/- mouse B837Tx cells allografted NOD/SCID mouse assessed as maximum tolerated dose after 5 days. Format: organism-based. The note with it: in vivo. The gist of the method:
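Tumor-bearing immunocompromised mice received repeat oral dosing for 5 days. MTD was defined as the dose tolerated by all animals (N = 3).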

Another data set has as its target Protein smoothened (Homo sapiens, UniProt Q99835). The data set can be described thus: Inhibition of human recombinant SMO expressed in mouse C3H10T1/2 cells assessed as inhibition of association of BODIPY-cyclopamine. It counts as cell-based, C3H 10T1/2.
The subject of data set [6] is Mus musculus. The experiment in a line: Antitumor activity against Ptc+/- Hic+/- mouse B837Tx cells allografted in NOD/SCID mouse assessed as effect on recurrence rate on post treatment at 40 mg/kg, po administered daily for 21 days. It counts as functional, organism-based. Set-up: dose 40 mg/kg. The gist of the method:
(§2)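 NOD/SCID mice given 1 × 10^6 B837Tx cells in the right hind flank. Once tumors reached about 100-200 mm³, N=10/group were gavaged daily for 21 days. Vehicle: 30% (w/w) HPBCD in 0.1 M citrate phosphate buffer, pH 3, dosing solutions 5-10 mg/mL. Tumors measured in two perpendicular dimensions by caliper 3 times weekly. Regrowth monitored over a 21-day post-treatment phase.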

The nature of data set [7]: Plasma clearance in cynomolgus monkey at 1 mg/kg, iv. It counts as ADME, organism-based, Macaca fascicularis. Set-up: dose 1 mg/kg, route intravenous. The gist of the method: as §1
Data set [8] can be described thus: Plasma clearance in Beagle dog at 1 mg/kg, iv. Format: ADME, organism-based, Canis lupus familiaris. Set-up: dose 1 mg/kg, route intravenous. The gist of the method: as §1
A short description of data set [9]: (§3) Antitumor activity against Ptc+/- Hic+/- mouse B837Tx cells allografted in NOD/SCID mouse assessed as tumor-free interval on 21 days post treatment at 40 mg/kg, po administered daily for 21 days. It counts as functional. Summed up:
as §2

Data set [10] in a line: Elimination half life in CD1 mouse at 1 mg/kg, iv. Format: ADME, organism-based. Also noted: dose 1 mg/kg, route intravenous. The note with it: in vivo, read-out: beta t1/2 (converted). Summed up: as §1
The nature of data set [11]: Volume of distribution in Sprague-Dawley rat at 1 mg/kg, iv. Set-up: dose 1 mg/kg, route intravenous. The conditions noted are these: in vivo. Format: ADME, organism-based. Summed up: as §1
The nature of data set [12]: Plasma clearance in CD1 mouse at 1 mg/kg, iv. It counts as ADME, organism-based. Also noted: dose 1 mg/kg, route intravenous. Summed up:
as §1

The nature of a further data set: in vitro. The conditions noted are these: human.
Data set [13] can be described thus: Elimination half life in Beagle dog at 1 mg/kg, iv. It counts as ADME, organism-based, Canis lupus familiaris. Set-up: dose 1 mg/kg, route intravenous. The conditions noted are these: in vivo, read-out: beta t1/2 (converted). Summed up: as §1
Data set [14] is described as follows: Elimination half life in Sprague-Dawley rat at 1 mg/kg, iv. Format: ADME, organism-based. Also noted: dose 1 mg/kg, route intravenous. The conditions noted are these: in vivo, read-out: beta t1/2 (converted). Summed up: as §1
Data set [15] in a line: (§4) Antitumor activity against Ptc+/- Hic+/- mouse B837Tx cells allografted in NOD/SCID mouse assessed as median time to unmeasurable tumor volume at 40 mg/kg, po administered daily for 21 days. It counts as functional. Summed up: as §2
The nature of data set [16]: Elimination half life in cynomolgus monkey at 1 mg/kg, iv. Format: ADME, organism-based, Macaca fascicularis. Also noted: dose 1 mg/kg, route intravenous. The note with it: in vivo, read-out: beta t1/2 (converted). Summed up: as §1
The nature of data set [17]: Oral bioavailability in CD1 mouse at 5 mg/kg. It counts as ADME, organism-based. The note with it: in vivo.
The nature of data set [18]: Oral bioavailability in Sprague-Dawley rat at 5 mg/kg. Format: ADME, organism-based. The conditions noted are these: in vivo.
The nature of data set [19]: Inhibition of HedgeHog pathway in mouse C3H10T1/2 cells assessed as inhibition of 20-(S)-hydroxysterol/22-(S)-hydroxysterol-induced osteoblastic differentiation after 72 hrs by alkaline phosphatase assay. The conditions noted are these: C3H 10T1/2, 72 h.
Data set [20] in a line: Volume of distribution in Beagle dog at 1 mg/kg, iv. It counts as ADME, organism-based, Canis lupus familiaris. Also noted: dose 1 mg/kg, route intravenous. The conditions noted are these: in vivo. Summed up:
as §1

For data set [21], the system named is Mus musculus. The description is as §3. It counts as functional. The gist of the method:
as §2

Data set [22] deals with Mus musculus. The data set is described as §4. Format: functional. Summed up: as §2
A short description of data set [23]: Volume of distribution in cynomolgus monkey at 1 mg/kg, iv. The note with it: in vivo. Also noted: dose 1 mg/kg, route intravenous. Format: ADME, organism-based, Macaca fascicularis. The gist of the method: as §1
Data set [24] can be described thus: Antitumor activity against Ptc+/- Hic+/- mouse B837Tx cells allografted in NOD/SCID mouse assessed as tumor-free interval on 21 days post treatment at 30 mg/kg, po administered daily for 21 days. It counts as functional. The gist of the method:
as §2

The nature of data set [25]: Antitumor activity against Ptc+/- Hic+/- mouse B837Tx cells allografted in NOD/SCID mouse assessed as median time to unmeasurable tumor volume at 30 mg/kg, po administered daily for 21 days. Format: functional. Summed up: as §2
Data set [26] is described as follows: Antitumor activity against Ptc+/- Hic+/- mouse B837Tx cells allografted in NOD/SCID mouse assessed as tumor-free interval on 21 days post treatment at 80 mg/kg, po administered daily for 21 days. It counts as functional. Summed up: as §2
Data set [27] in a line: Antitumor activity against Ptc+/- Hic+/- mouse B837Tx cells allografted in NOD/SCID mouse assessed as median time to unmeasurable tumor volume at 80 mg/kg, po administered daily for 21 days. Format: functional. Summed up: as §2

Activity calls are given as the source filed them.

Chain of Protein smoothened (Q99835 whole entry): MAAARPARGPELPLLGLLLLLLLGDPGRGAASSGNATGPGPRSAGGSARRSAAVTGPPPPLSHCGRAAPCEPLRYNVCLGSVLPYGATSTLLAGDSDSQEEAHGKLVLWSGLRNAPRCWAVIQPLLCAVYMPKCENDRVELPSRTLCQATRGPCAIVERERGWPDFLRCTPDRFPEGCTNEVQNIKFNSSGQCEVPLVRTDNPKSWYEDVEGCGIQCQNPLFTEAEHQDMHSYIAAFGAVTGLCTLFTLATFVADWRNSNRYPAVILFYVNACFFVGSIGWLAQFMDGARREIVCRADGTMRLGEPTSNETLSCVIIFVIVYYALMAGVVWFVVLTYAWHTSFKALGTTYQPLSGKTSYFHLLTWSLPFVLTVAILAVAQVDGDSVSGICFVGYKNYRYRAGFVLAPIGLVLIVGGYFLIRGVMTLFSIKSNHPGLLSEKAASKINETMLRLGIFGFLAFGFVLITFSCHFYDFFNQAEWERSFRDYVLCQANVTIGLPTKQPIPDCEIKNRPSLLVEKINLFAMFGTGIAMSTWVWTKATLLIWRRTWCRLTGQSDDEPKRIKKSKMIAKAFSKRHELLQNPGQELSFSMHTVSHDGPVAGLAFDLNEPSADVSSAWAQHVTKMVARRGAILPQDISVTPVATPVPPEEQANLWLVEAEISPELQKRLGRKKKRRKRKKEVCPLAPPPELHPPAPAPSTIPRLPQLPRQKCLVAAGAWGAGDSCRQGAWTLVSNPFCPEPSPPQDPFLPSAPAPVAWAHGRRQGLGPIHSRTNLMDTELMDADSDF

Take `CC1=C2C[C@H]3[C@@H](CC[C@@H]4C[C@H](NS(C)(=O)=O)CC[C@@]43C)[C@@H]2CC[C@@]2(C1)O[C@@H]1C[C@H](C)CN[C@H]1[C@H]2C` [PATIDEGIB]: the volume of distribution (Vd) in data set [1] amounted to 11 L/kg; in data set [11] it was 30 L/kg; in data set [20], 15.3 L/kg. In addition, the bioavailability in data set [2] was determined as 74%; in data set [3] it was 50%; in [17], 100%; in [18], 100%. In addition, the clearance was 3.5 mL/min/kg in data set [4], 15 mL/min/kg in [7], 11 mL/min/kg in data set [8] and 12.3 mL/min/kg in [12]. Moreover, the MTD at 120 h in data set [5] was 40 mg/kg. In addition, the IC50 on Protein smoothened was 1.4 nM. In the data set on Mus musculus [6], the result was Active. Further, the Activity in [9] turned out to be 21 days; in data set [15], 9 days. Further, the half-life was 10.5 h in data set [10], 15.5 h in [13], above 24 h in data set [14] and 8.2 h in data set [16]. For the same compound, the half-life at 0.5 µM in the data set “in vitro” (microsomes) was 1.42 h. Also, in data set [19], the EC50 amounted to 7 nM.
On to `CC1=C2C[C@H]3[C@@H](CC=C4C[C@@H](O)CC[C@@]43C)[C@@H]2CC[C@]12O[C@@H]1C[C@H](C)CN[C@H]1[C@H]2C`, for which the outcome in the data set with Mus musculus [6], with Mus musculus [21] and with Mus musculus [22] was inactive.
With `CC1=C2C[C@H]3[C@@H](CC[C@@H]4CNC(=O)CC[C@@]43C)[C@@H]2CC[C@@]2(C1)O[C@@H]1C[C@H](C)CN[C@H]1[C@H]2C`, the volume of distribution (Vd) in data set [23] is 4.3 L/kg; in data set [1] it was 2 L/kg; in data set [11], 4.9 L/kg; in data set [20], 3 L/kg. The bioavailability in data set [2] amounted to 100%; in data set [3], 97%; in [17], 100%; in data set [18] it was 100%. For the same compound, the clearance was 10.5 mL/min/kg in data set [4], 13.3 mL/min/kg in [7], 5.5 mL/min/kg in data set [8] and 8.33 mL/min/kg in data set [12]. For the same compound, in data set [5], the MTD at 120 h was 30 mg/kg. The half-life is 3 h in data set [10], 6.5 h in data set [13], 5.4 h in data set [14] and 3.8 h in data set [16]. The compound further came in with a half-life at 0.5 µM in “in vitro” (microsomes) of 1.08 h. The Activity in [24] amounted to 10 days; in data set [25], 9 days. The EC50 in data set [19] amounted to 25 nM.
On to `CC1=C2C[C@H]3[C@@H](CC[C@@H]4Cc5[nH]ncc5C[C@@]43C)[C@@H]2CC[C@@]2(C1)O[C@@H]1C[C@H](C)CN[C@H]1[C@H]2C`, for which the Vd was 13 L/kg in [23], 9 L/kg in data set [1], 13 L/kg in data set [11] and 6 L/kg in [20]. Also, the bioavailability in data set [2] was 84%; in data set [3], 73%; in data set [17], 52%; in [18], 34%. The clearance in [4] was 125 mL/min/kg; in [7], 30 mL/min/kg; in data set [8] it was 10 mL/min/kg; in data set [12], 33.3 mL/min/kg. Further, in data set [5], the MTD at 120 h turned out to be 80 mg/kg. In addition, the Activity was 19 days in data set [26] and 9 days in data set [27]. Also, the half-life was 3 h in [10], 6.8 h in data set [13], 1.2 h in [14] and 5.6 h in data set [16]. In addition, in the data set “in vitro” (liver microsomes), the half-life at 0.5 µM was 2 h. For the same compound, the EC50 in data set [19] is 13 nM.

What is called Vd is a proportionality between amount in the body and measured concentration, not a real space. For orientation: bioavailability means dose-corrected exposure relative to a reference, in per cent. Usually clearance stands for the volume of plasma or blood freed of the substance per unit of time. One may read the MTD as the largest dose that counted as tolerated. As usually defined, the IC50 is the concentration that gives 50% inhibition. A word on the EC50: it is the concentration at which the effect is half-maximal.

For the origin of these results see ChEMBL document CHEMBL1158454, “Discovery of a potent and orally active hedgehog pathway antagonist (IPI-926)” (J Med Chem, 2009).
